Assay results pooled from the literature.
Protocols differ between the studies behind these lines. pIC50: −log10 of the molar value.
Read-out: cell growth or viability

SMILES	cell line	method	time	pIC50
C=C(C)C(=O)Nc1ccc(-c2c(-c3ccc(Oc4nccc(C)n4)c(F)c3)c3c(N)ncnc3n2C)cc1	SNU-16	ATP luminescence	96 h	8.49
CN(C)CCCOc1cc(NC(=O)c2cc(Cl)cc(C(=O)Nc3cc(OCCCN(C)C)c4ccccc4n3)n2)nc2ccccc12	HT-1080	ATP luminescence	72 h	5.74
CC(C)C[C@H](NC(=O)[C@H](Cc1ccccc1)NC(=O)c1cnccn1)B(O)O	SK-N-MC	ATP luminescence		8.11
CC(C)C[C@H](NC(=O)[C@H](Cc1ccccc1)NC(=O)c1cnccn1)B(O)O	MM.1R	ATP luminescence	48 h	8.05
CCN1C(=O)N(c2c(F)c(OC)cc(OC)c2F)Cc2cnc3[nH]c(CN4CCOCC4)cc3c21	SNU-16	ATP luminescence	96 h	8.47
CCN(CC)CCCC(C)Nc1cnc(C(=O)Nc2cc(F)cc3cccnc23)cn1 (centres unmarked)	Pan02	MTT		5.37
O=C(O)c1ccc(NC(=O)c2cc3cc(Cl)ccc3[nH]2)cc1	T24	MTT		4.82
O=C1Nc2ccccc2C1=Cc1cc2ccc(Cl)cc2nc1Cl	CHO	MTT	72 h	4.41
COc1cc(C(=O)Nc2cc(OCCN3CCCC3)c3ccccc3n2)nc(C(=O)Nc2cc(OCCN3CCCC3)c3ccccc3n2)c1	HT-1080	ATP luminescence	72 h	5.82
CN1C(=O)c2cc(C(N)=O)nc3c(N)c(Cl)c(N)c1c23	HCC4017			4.80
O=C(Nc1cc(OCCN2CCCC2)c2ccccc2n1)c1cc(Cl)cc(C(=O)Nc2cc(OCCN3CCCC3)c3ccccc3n2)n1	HT-1080	ATP luminescence	72 h	5.47
O=[N+]([O-])c1ccc(NC(=S)NN=Cc2ccccn2)cc1	BHK	SRB	48 h	4.26
COc1cc(Nc2nccc(-c3cnn4nc(OC)ccc34)n2)cc(C(F)(F)F)c1	SK-N-MC	ATP luminescence		6.89
NCCCOc1cc(NC(=O)c2cc(Cl)cc(C(=O)Nc3cc(OCCCN)c4ccccc4n3)n2)nc2ccccc12	HT-1080	ATP luminescence	72 h	6.22
C=CC(=O)Nc1ccc(CCn2cc(C[C@@]3(O)C[C@@H]4c5cc(OCc6cc(C)cc(C)c6)c(OCc6cc(C)cc(C)c6)cc5CCN4[C@@H](C)C3)nn2)cc1	GES1	MTT	48 h	6.14
CCN1CCN(c2ccc(Nc3cc(N(C)C(=O)Nc4c(Cl)c(OC)cc(OC)c4Cl)ncn3)cc2)CC1	NCI-H716	ATP luminescence	96 h	8.24

SMILES	cell line	method	time	pIC50
O=C(Nc1cc(OCCN2CCCC2)c2ccccc2n1)c1cc(OCc2ccc(F)cc2)cc(C(=O)Nc2cc(OCCN3CCCC3)c3ccccc3n2)n1	HT-1080	ATP luminescence	72 h	5.07
O=C(Nc1cccc(CO)c1)c1c[nH]c2ccc(Cl)cc12	T24	MTT		4.80
Oc1ccccc1CN=CCNc1ccnc2cc(Cl)ccc12	CHO	MTT		< 3.52
CCCON(Cc1ccc(C(=O)NO)cc1)C(=O)Nc1ccccc1	SUP-B15	ATP luminescence	72 h	5.17
CC(C)/N=C1\c2cc(C(N)=O)nc3c(N)c(Cl)c(N)c(c23)N1C	HCC4017			6.32
COc1cc(OC)c(/C=C/S(=O)(=O)Nc2ccc(OC)c(N)c2)c(OC)c1	NCI-H187	trypan blue	96 h	8.40
Cc1cc(C)cc(COc2cc3c(cc2OCc2cc(C)cc(C)c2)[C@H]2C[C@](O)(Cc4cn(Cc5ccc(S(C)(=O)=O)cc5)nn4)C[C@H](C)N2CC3)c1	GES1	MTT	48 h	5.69
CC[C@H]1CN2CCc3cc(OC)c(OC)cc3[C@@H]2C[C@@H]1C[C@H]1NCCc2cc(OC)c(OC)cc21	CHO	MTT		6.60
O=C(Nc1cc(OCCN2CCCC2)c2ccccc2n1)c1cc(OCCN2CCCC2)cc(C(=O)Nc2cc(OCCN3CCCC3)c3ccccc3n2)n1	HT-1080	ATP luminescence	72 h	5.66
CC(=O)O[C@@]12CO[C@@H]1C[C@H](O)[C@@]1(C)C(=O)[C@H](O)C3=C(C)[C@@H](OC(=O)[C@H](O)[C@@H](NC(=O)OC(C)(C)C)c4ccccc4)C[C@@](O)([C@@H](OC(=O)c4ccccc4)[C@H]21)C3(C)C	HCC1937	ATP luminescence	72 h	< 5.60
COc1cccc2c1C(=O)c1c(O)c3c(c(O)c1C2=O)C[C@@](O)(C(=O)CO)C[C@@H]3O[C@H]1C[C@H](N)[C@H](O)[C@H](C)O1	A 172	WST-1	72 h	7.40
Clc1ccc2c(NCCNCc3ccccn3)ccnc2c1	CHO	MTT		3.84
NCCCOc1cc(NC(=O)c2cc(OCCN)cc(C(=O)Nc3cc(OCCCN)c4ccccc4n3)n2)nc2ccccc12	HT-1080	ATP luminescence	72 h	5.17
COc1c(C)c(OS(=O)(=O)c2ccc3ccccc3c2)c(C)c(OS(=O)(=O)c2ccc3ccccc3c2)c1C(=O)/C=C/c1ccccc1	SH-SY5Y	SRB	72 h	< 4.30
Cc1ccc2nc(Cl)c(C=C3C(=O)Nc4ccccc43)cc2c1	CHO	MTT	72 h	4.10
CN(C)CCOc1cc(NC(=O)c2cc(Cl)cc(C(=O)Nc3cc(OCCN(C)C)c4ccccc4n3)n2)nc2ccccc12	HT-1080	ATP luminescence	72 h	5.66
